A short description of series [1]: Distribution coefficient, log D at pH 7.4. Format: physicochemical. Particulars: octanol/water. Summed up:
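Shake-flask partitioning between octanol and pH 7.4 aqueous buffer, shaken 20 min. logD7.4 is taken as the ratio of concentrations in octanol and in buffer.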

Series [2] is described as follows: Dissociation constant, pKa of the compound. Format: physicochemical. Summed up:
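pKa determined from changes in the UV chromophore during a pH titration.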

In series [3] the target is T1, GABA-A receptor; alpha-3/beta-3/gamma-2 (Homo sapiens, UniProt P18507+P28472+P34903).
T1 sequence (P18507 whole entry): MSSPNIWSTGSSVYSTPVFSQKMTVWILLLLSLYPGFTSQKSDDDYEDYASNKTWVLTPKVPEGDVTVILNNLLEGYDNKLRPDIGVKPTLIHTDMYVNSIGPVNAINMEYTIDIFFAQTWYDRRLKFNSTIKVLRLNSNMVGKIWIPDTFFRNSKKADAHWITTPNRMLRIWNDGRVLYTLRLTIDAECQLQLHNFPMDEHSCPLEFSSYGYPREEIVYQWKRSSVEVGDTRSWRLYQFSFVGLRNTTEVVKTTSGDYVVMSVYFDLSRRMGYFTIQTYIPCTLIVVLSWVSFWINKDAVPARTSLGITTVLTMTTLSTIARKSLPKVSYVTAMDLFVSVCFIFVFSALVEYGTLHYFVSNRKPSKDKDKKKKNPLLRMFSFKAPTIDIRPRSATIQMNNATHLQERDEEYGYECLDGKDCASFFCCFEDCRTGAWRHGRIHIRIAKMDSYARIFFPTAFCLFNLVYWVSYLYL
T1 sequence (P28472 whole entry): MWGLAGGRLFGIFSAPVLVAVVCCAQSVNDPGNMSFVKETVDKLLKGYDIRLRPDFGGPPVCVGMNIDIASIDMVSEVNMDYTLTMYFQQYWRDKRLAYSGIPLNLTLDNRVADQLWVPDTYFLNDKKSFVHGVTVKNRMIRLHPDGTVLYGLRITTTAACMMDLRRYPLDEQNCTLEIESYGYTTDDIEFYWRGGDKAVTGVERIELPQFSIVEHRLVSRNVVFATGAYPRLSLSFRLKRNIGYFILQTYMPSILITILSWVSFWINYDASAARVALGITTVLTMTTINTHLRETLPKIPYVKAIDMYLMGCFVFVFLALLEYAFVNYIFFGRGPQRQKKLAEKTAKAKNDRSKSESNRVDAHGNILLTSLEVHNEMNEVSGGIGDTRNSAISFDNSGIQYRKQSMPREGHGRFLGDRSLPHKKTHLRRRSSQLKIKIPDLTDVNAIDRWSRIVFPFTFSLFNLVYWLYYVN
T1 sequence (P34903 whole entry): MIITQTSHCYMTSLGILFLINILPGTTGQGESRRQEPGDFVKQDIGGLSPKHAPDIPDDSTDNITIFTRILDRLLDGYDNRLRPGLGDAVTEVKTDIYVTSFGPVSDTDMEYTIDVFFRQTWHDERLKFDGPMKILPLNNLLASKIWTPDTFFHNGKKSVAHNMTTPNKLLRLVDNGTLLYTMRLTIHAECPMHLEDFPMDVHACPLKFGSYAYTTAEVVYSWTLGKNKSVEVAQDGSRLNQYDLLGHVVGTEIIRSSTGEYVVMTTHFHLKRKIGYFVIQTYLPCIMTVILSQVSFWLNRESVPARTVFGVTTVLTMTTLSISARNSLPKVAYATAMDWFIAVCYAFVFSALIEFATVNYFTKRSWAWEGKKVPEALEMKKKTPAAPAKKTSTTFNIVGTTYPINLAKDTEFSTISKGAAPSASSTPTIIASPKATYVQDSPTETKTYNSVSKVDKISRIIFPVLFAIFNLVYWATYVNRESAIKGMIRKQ
As to the kind of experiment: Displacement of [3H]Ro 15-1788 from human GABA-Aalpha3 receptor plus beta-3-gamma-2 expressed in mouse L(tk-) cells. Format: cell-based. Summed up:
(§1)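 Competition binding against [³H]Ro15-1788 used at twice its Kd, with human GABA-A αxβ3γ2 receptors (α1 or α3) stably expressed in mouse LTK fibroblasts. Ki was calculated by Cheng-Prusoff from the inhibition curves. Values are means of three determinations.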
On the technique in general: Loss of bound radioactivity is the signal in a displacement assay; it reports binding, not function.

Series [4] concerns the target T2, GABA-A receptor; alpha-1/beta-3/gamma-2 (Homo sapiens, UniProt P14867+P18507+P28472).
T2 sequence (P14867 whole entry): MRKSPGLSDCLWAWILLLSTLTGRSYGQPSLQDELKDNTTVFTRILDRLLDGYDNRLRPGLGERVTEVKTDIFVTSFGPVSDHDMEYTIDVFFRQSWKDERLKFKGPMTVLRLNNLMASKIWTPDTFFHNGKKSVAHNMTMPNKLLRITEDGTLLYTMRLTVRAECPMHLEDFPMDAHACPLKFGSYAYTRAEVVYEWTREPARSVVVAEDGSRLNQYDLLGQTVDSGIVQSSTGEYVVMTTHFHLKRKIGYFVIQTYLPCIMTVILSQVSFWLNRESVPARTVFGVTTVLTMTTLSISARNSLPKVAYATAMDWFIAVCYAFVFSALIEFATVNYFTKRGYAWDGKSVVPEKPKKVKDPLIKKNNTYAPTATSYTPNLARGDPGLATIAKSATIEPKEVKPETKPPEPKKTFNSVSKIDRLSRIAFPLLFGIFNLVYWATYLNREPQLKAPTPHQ
T2 sequence (P18507 whole entry): T1 sequence (P18507 whole entry)
T2 sequence (P28472 whole entry): T1 sequence (P28472 whole entry)
As to the kind of experiment: Displacement of [3H]Ro 15-1788 from human GABA-Aalpha1 receptor plus beta-3-gamma-2 expressed in mouse L(tk-) cells. Format: cell-based. Summed up: as §1

Series [5] has as its target T3, GABA-A receptor; alpha-1/beta-3/gamma-2 (Homo sapiens) (UniProt P14867+P18507+P28472). As to the kind of experiment: Efficacy against GABA-Aalpha1 receptor plus beta-3-gamma-2 expressed in mouse L(tk-) cells relative to chlorodiazepoxide by electrophysiology method. Format: functional, cell-based. Summed up: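 Human GABA-A α1β3γ2 receptors stably expressed in mouse LTK fibroblasts. Electrophysiology measured maximum modulation of the GABA EC20 response, expressed relative to the maximal response of the full agonist chlordiazepoxide. Means of at least 5 determinations.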

The target in series [6] is GABA-A receptor; alpha-3/beta-3/gamma-2 (Homo sapiens) (UniProt P18507+P28472+P34903). In words: Efficacy against GABA-Aalpha3 receptor plus beta-3-gamma-2 expressed in mouse L(tk-) cells relative to chlorodiazepoxide by chlorine flux assay. It is filed as functional, cell-based. Summed up:
(§2)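 Human GABA-A αxβ3γ2 receptors (α1 or α3) stably expressed in mouse LTK fibroblasts. ³⁶Cl⁻ flux assay with drug at 1000× Ki and GABA at EC20. Efficacy expressed relative to the maximal response of the full agonist chlordiazepoxide. Means of at least 7 determinations.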

Series [7] has as its target T3, GABA-A receptor; alpha-1/beta-3/gamma-2 (Homo sapiens). As to the kind of experiment: Efficacy against GABA-Aalpha1 receptor plus beta3gamma2 expressed in mouse L(tk-) cells relative to chlorodiazepoxide by chlorine flux assay. It is filed as functional, cell-based. Summed up: as §2

What is called logD is the decadic logarithm of the distribution of all forms, ionised or not, between an organic phase and buffer at a given pH. A low value points to lower lipophilicity. Broadly, the pKa is the negative logarithm of the acid dissociation constant. `c1cnc2nccn2c1`: the logD in series [1] was -0.2. In addition, the pKa in series [2] was 4.9.
The Ki is the dissociation constant of the complex between target and ligand, obtained from inhibition or displacement. Regarding `CC(C)(O)c1ccn2c(-c3ccc(F)c(-c4ccccc4C#N)c3)cnc2c1F`, the Ki in series [3] was 0.32 nM; in series [4], 0.2 nM. The Efficacy was found to be 34% in series [5] and 104% in series [6].
`Fc1cccn2ccnc12` returned a pH-dependent lipophilicity (logD) in series [1] of 0.9. This compound also gave a pKa in series [2] of 4.9.
Regarding `CC(C)(O)c1ccn2c(-c3ccc(F)c(-c4ccccc4C#N)c3)cnc2n1`, the inhibition constant (Ki) worked out at 0.47 nM in series [3] and 0.71 nM in series [4]. Besides, the Efficacy in series [5] is 60%; in series [6] it was 79%.
In series [1], `CC(C)(O)c1ccn2ccnc2c1` gave a logD of 0.6. Also, the pKa in series [2] is 7.2.
Turning to `CC(C)(O)c1ccn2c(-c3ccc(F)c(-c4ccccc4C#N)c3)cnc2c1`, the Ki was 5.16 nM in series [3] and 4.35 nM in series [4]. In addition, the Efficacy stood at 35% in series [7] and 61% in series [6].
For the compound `CC(C)(O)c1ccn2ccnc2n1`, the log distribution coefficient (logD) in series [1] was 0.1. Also, the pKa in series [2] turned out to be 5.4.
In the same order, the values of `CC(C)(O)c1ccn2ccnc2c1F` are 1.1 and 5.4.
On to `c1ccn2ccnc2c1`, for which the logD in series [1] was found to be 0.8. The compound also returned a pKa in series [2] of 6.9.

For the origin of these results see ChEMBL document CHEMBL1139669, “8-Fluoroimidazo[1,2-a]pyridine: synthesis, physicochemical properties and evaluation as a bioisosteric replacement for imidazo[1,2-a]pyrimidine in an allosteric modulator ligand of the GABA A receptor” (Bioorg Med Chem Lett, 2006).
